The record followed here is ChEMBL document CHEMBL3351247 (J Med Chem, 2014).

Molecules are shown by their SMILES.

The target of this assay is Kappa-type opioid receptor (Homo sapiens, UniProt P41145). Briefly: Agonist activity at human KOR expressed in CHO cells assessed as inhibition of forskolin-induced cAMP accumulation after 30 mins by luminescence assay. The class given is functional, cell-based. An outline of the steps:
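CHO cells stably expressing KOR or MOR, plated at 10 000 cells/well and incubated overnight at 37 °C. Compounds given as 10-point serial dilutions (1% DMSO final) with 20 μM forskolin final in HBSS/10 mM HEPES. Incubation 30 min at 37 °C, then detection reagents overnight at room temperature. HitHunter cAMP luminescence read-out; data normalized to vehicle and forskolin-only controls, nonlinear regression.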
(In general: Changes in cAMP serve as a functional read-out for many G protein-coupled receptors.)

Kappa-type opioid receptor, sequence (P41145 whole entry): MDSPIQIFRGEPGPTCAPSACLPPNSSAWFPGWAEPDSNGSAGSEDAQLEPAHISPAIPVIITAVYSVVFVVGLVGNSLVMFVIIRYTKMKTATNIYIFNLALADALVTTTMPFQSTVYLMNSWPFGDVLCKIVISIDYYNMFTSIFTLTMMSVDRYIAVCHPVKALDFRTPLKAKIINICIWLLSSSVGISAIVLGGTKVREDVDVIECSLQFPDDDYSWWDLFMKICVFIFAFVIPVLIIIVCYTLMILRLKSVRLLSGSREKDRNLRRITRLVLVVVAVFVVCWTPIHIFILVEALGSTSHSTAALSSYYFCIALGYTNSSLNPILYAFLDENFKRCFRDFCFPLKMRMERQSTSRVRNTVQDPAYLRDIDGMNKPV

In the case of `COC(=O)[C@@H]1C[C@H](OC(C)=O)C(=O)[C@H]2[C@@]1(C)CC[C@H]1C(=O)O[C@H](c3cc(C)oc3C)C[C@]21C`, the EC50 (in general, the concentration needed to bring the measured effect to its halfway point) is 250 nM and the maximum response (Emax) (usually the maximal effect, on the per cent scale that the assay sets) turned out to be 100%.
The corresponding values for `COC(=O)[C@@H]1C[C@H](OC(C)=O)C(=O)[C@H]2[C@@]1(C)CC[C@H]1C(=O)O[C@H](c3ccoc3-c3cccc(C)c3)C[C@]21C` are 3.4 nM and 100%.
The corresponding values for `COC(=O)[C@@H]1C[C@H](OC(C)=O)C(=O)[C@H]2[C@@]1(C)CC[C@H]1C(=O)O[C@H](c3ccoc3C#N)C[C@]21C` are 9.4 nM and 100%.
The corresponding values for `COC(=O)[C@@H]1C[C@H](OC(C)=O)C(=O)[C@H]2[C@@]1(C)CC[C@H]1C(=O)O[C@H](c3ccoc3-c3cccc(F)c3)C[C@]21C` are 12 nM and 100%.
For the compound `COC(=O)[C@@H]1C[C@H](OC(C)=O)C(=O)[C@H]2[C@@]1(C)CC[C@H]1C(=O)O[C@H](c3ccoc3-c3ccccc3N)C[C@]21C`, the concentration for a half-maximal effect (EC50) stood at 430 nM and the Emax is 100%.
With `COC(=O)[C@@H]1C[C@H](OC(C)=O)C(=O)[C@H]2[C@@]1(C)CC[C@H]1C(=O)O[C@H](c3ccoc3C(F)(F)F)C[C@]21C`, the half-maximal effective concentration (EC50) was determined as 31 nM and the maximum response (Emax) is 100%.
The corresponding values for `COC(=O)[C@@H]1C[C@H](OC(C)=O)C(=O)[C@H]2[C@@]1(C)CC[C@H]1C(=O)O[C@H](c3ccoc3-c3ccccc3C)C[C@]21C` are 5.4 nM and 100%.
Taken in the same sequence, the figures for `C=Cc1occc1[C@@H]1C[C@]2(C)[C@H]3C(=O)[C@@H](OC(C)=O)C[C@@H](C(=O)OC)[C@]3(C)CC[C@H]2C(=O)O1` were 0.96 nM and 100%.
The corresponding values for `COC(=O)[C@@H]1C[C@H](OC(C)=O)C(=O)[C@H]2[C@@]1(C)CC[C@H]1C(=O)O[C@H](c3ccoc3-c3ccoc3)C[C@]21C` are 6.5 nM and 100%.
For the compound `COC(=O)[C@@H]1C[C@H](OC(C)=O)C(=O)[C@H]2[C@@]1(C)CC[C@H]1C(=O)O[C@H](c3ccoc3-c3cccc([N+](=O)[O-])c3)C[C@]21C`, the EC50 is 450 nM and the maximum response (Emax) stood at 100%.
Taken in the same sequence, the figures for `COC(=O)[C@@H]1C[C@H](OC(C)=O)C(=O)[C@H]2[C@@]1(C)CC[C@H]1C(=O)O[C@H](c3ccoc3C#CCCCO)C[C@]21C` were 890 nM and 100%.
The corresponding values for `COC(=O)[C@@H]1C[C@H](OC(C)=O)C(=O)[C@H]2[C@@]1(C)CC[C@H]1C(=O)O[C@H](c3coc(C(F)(F)F)c3)C[C@]21C` are 3.1 nM and 100%.
The corresponding values for `COC(=O)[C@@H]1C[C@H](OC(C)=O)C(=O)[C@H]2[C@@]1(C)CC[C@H]1C(=O)O[C@H](c3ccoc3CO)C[C@]21C` are 3.3 nM and 100%.
Turning to `COC(=O)[C@@H]1C[C@H](OC(C)=O)C(=O)[C@H]2[C@@]1(C)CC[C@H]1C(=O)O[C@H](c3ccoc3C#Cc3ccccc3)C[C@]21C`, the EC50 was found to be 100 nM and the maximal effect (Emax) is 100%.
The corresponding values for `COC(=O)[C@@H]1C[C@H](OC(C)=O)C(=O)[C@H]2[C@@]1(C)CC[C@H]1C(=O)O[C@H](c3ccoc3CCc3ccccc3)C[C@]21C` are 38 nM and 100%.
Taken in the same sequence, the figures for `COC(=O)[C@@H]1C[C@H](OC(C)=O)C(=O)[C@H]2[C@@]1(C)CC[C@H]1C(=O)O[C@H](c3ccoc3C3CC3)C[C@]21C` were 1 nM and 100%.
The corresponding values for `COC(=O)[C@@H]1C[C@H](OC(C)=O)C(=O)[C@H]2[C@@]1(C)CC[C@H]1C(=O)O[C@H](c3cc(Br)oc3Br)C[C@]21C` are 240 nM and 100%.
As for `COC(=O)[C@@H]1C[C@H](OC(C)=O)C(=O)[C@H]2[C@@]1(C)CC[C@H]1C(=O)O[C@H](c3ccoc3C#Cc3ccccc3C(F)(F)F)C[C@]21C`, the EC50 came out at 430 nM and the maximum response (Emax) worked out at 100%.
Taken in the same sequence, the figures for `COC(=O)[C@@H]1C[C@H](OC(C)=O)C(=O)[C@H]2[C@@]1(C)CC[C@H]1C(=O)O[C@H](c3ccoc3-c3ccccc3C(F)(F)F)C[C@]21C` were 8.4 nM and 100%.
For the compound `COC(=O)[C@@H]1C[C@H](OC(C)=O)C(=O)[C@H]2[C@@]1(C)CC[C@H]1C(=O)O[C@H](c3ccoc3-c3ccc(OC)cc3)C[C@]21C`, the concentration for a half-maximal effect (EC50) came to 16 nM and the Emax came to 100%.
Taken in the same sequence, the figures for `COC(=O)[C@@H]1C[C@H](OC(C)=O)C(=O)[C@H]2[C@@]1(C)CC[C@H]1C(=O)O[C@H](c3ccoc3-c3ccc(F)cc3)C[C@]21C` were 54 nM and 100%.
The corresponding values for `CC#Cc1occc1[C@@H]1C[C@]2(C)[C@H]3C(=O)[C@@H](OC(C)=O)C[C@@H](C(=O)OC)[C@]3(C)CC[C@H]2C(=O)O1` are 26 nM and 100%.
Regarding `CCCC#Cc1occc1[C@@H]1C[C@]2(C)[C@H]3C(=O)[C@@H](OC(C)=O)C[C@@H](C(=O)OC)[C@]3(C)CC[C@H]2C(=O)O1`, the concentration for a half-maximal effect (EC50) stood at 9250 nM and the Emax came out at 100%.
Taken in the same sequence, the figures for `COC(=O)[C@@H]1C[C@H](OC(C)=O)C(=O)[C@H]2[C@@]1(C)CC[C@H]1C(=O)O[C@H](c3ccoc3-c3ccc4ccccc4c3)C[C@]21C` were 25 nM and 100%.
Taken in the same sequence, the figures for `COC(=O)[C@@H]1C[C@H](OC(C)=O)C(=O)[C@H]2[C@@]1(C)CC[C@H]1C(=O)O[C@H](c3ccoc3-c3ccc([N+](=O)[O-])cc3)C[C@]21C` were 170 nM and 100%.
Taken in the same sequence, the figures for `COC(=O)[C@@H]1C[C@H](OC(C)=O)C(=O)[C@H]2[C@@]1(C)CC[C@H]1C(=O)O[C@H](c3ccoc3-c3ccccc3F)C[C@]21C` were 1.2 nM and 100%.
As to `COC(=O)[C@@H]1C[C@H](OC(C)=O)C(=O)[C@H]2[C@@]1(C)CC[C@H]1C(=O)O[C@H](c3ccoc3-c3ccccc3OC)C[C@]21C`, the EC50 was 10 nM and the maximal effect (Emax) amounted to 100%.
The corresponding values for `COC(=O)[C@@H]1C[C@H](OC(C)=O)C(=O)[C@H]2[C@@]1(C)CC[C@H]1C(=O)O[C@H](c3ccoc3-c3ccsc3)C[C@]21C` are 4.3 nM and 100%.
As to `COC(=O)[C@@H]1C[C@H](OC(C)=O)C(=O)[C@H]2[C@@]1(C)CC[C@H]1C(=O)O[C@H](c3ccoc3-c3cccc4ccccc34)C[C@]21C`, the EC50 turned out to be 37 nM and the maximal effect (Emax) is 100%.
Consider `COC(=O)[C@@H]1C[C@H](OC(C)=O)C(=O)[C@H]2[C@@]1(C)CC[C@H]1C(=O)O[C@H](c3ccoc3/C=C/c3ccccc3)C[C@]21C`, for which the concentration giving a half-maximal response (EC50) turned out to be 20 nM and the Emax was found to be 100%.
As to `COC(=O)[C@@H]1C[C@H](OC(C)=O)C(=O)[C@H]2[C@@]1(C)CC[C@H]1C(=O)O[C@H](c3ccoc3-c3ccccc3[N+](=O)[O-])C[C@]21C`, the concentration giving a half-maximal response (EC50) is 360 nM and the Emax came to 100%.
Taken in the same sequence, the figures for `COC(=O)[C@@H]1C[C@H](OC(C)=O)C(=O)[C@H]2[C@@]1(C)CC[C@H]1C(=O)O[C@H](c3ccoc3C=O)C[C@]21C` were 7.3 nM and 100%.
Taken in the same sequence, the figures for `COC(=O)[C@@H]1C[C@H](OC(C)=O)C(=O)[C@H]2[C@@]1(C)CC[C@H]1C(=O)O[C@H](c3ccoc3C#Cc3ccccc3OC)C[C@]21C` were 6100 nM and 100%.
The corresponding values for `COC(=O)[C@@H]1C[C@H](OC(C)=O)C(=O)[C@H]2[C@@]1(C)CC[C@H]1C(=O)O[C@H](c3ccoc3-c3ccc(N)cc3)C[C@]21C` are 620 nM and 65%.
With `COC(=O)[C@@H]1C[C@H](OC(C)=O)C(=O)[C@H]2[C@@]1(C)CC[C@H]1C(=O)O[C@H](c3ccoc3-c3cccc(C(F)(F)F)c3)C[C@]21C`, the concentration giving a half-maximal response (EC50) was 27 nM and the maximum response (Emax) was determined as 100%.
Regarding `COC(=O)[C@@H]1C[C@H](OC(C)=O)C(=O)[C@H]2[C@@]1(C)CC[C@H]1C(=O)O[C@H](c3ccoc3-c3cccc(OC)c3)C[C@]21C`, the half-maximal effective concentration (EC50) is 8.6 nM and the Emax came out at 100%.
Taken in the same sequence, the figures for `COC(=O)[C@@H]1C[C@H](OC(C)=O)C(=O)[C@H]2[C@@]1(C)CC[C@H]1C(=O)O[C@H](c3ccoc3-c3ccco3)C[C@]21C` were 6.7 nM and 100%.
For the compound `COC(=O)[C@@H]1C[C@H](OC(C)=O)C(=O)[C@H]2[C@@]1(C)CC[C@H]1C(=O)O[C@H](c3ccoc3-c3cccc(N)c3)C[C@]21C`, the EC50 was found to be 630 nM and the Emax turned out to be 100%.
The corresponding values for `COC(=O)[C@@H]1C[C@H](OC(C)=O)C(=O)[C@H]2[C@@]1(C)CC[C@H]1C(=O)O[C@H](c3ccoc3-c3ccccc3)C[C@]21C` are 1.3 nM and 100%.
The corresponding values for `COC(=O)[C@@H]1C[C@H](OC(C)=O)C(=O)[C@H]2[C@@]1(C)CC[C@H]1C(=O)O[C@H](c3ccoc3-c3ccc(C(F)(F)F)cc3)C[C@]21C` are 1020 nM and 100%.
As to `CCc1occc1[C@@H]1C[C@]2(C)[C@H]3C(=O)[C@@H](OC(C)=O)C[C@@H](C(=O)OC)[C@]3(C)CC[C@H]2C(=O)O1`, the EC50 was determined as 2.9 nM and the Emax came out at 100%.
Taken in the same sequence, the figures for `COC(=O)[C@@H]1C[C@H](OC(C)=O)C(=O)[C@H]2[C@@]1(C)CC[C@H]1C(=O)O[C@H](c3ccoc3-c3ccc(C)cc3)C[C@]21C` were 2.3 nM and 100%.
